Reference: ChEMBL document CHEMBL3739331, “Synthesis and Bioactivities of Kanamycin B-Derived Cationic Amphiphiles” (J Med Chem, 2015)
Values after ≈ are worked out from the molar mass of the structure shown. Active and inactive are the calls of the source. The calls are words filed in the database; no cut-off is given here.

Columns and labels:
Candida albicans [1] = assay: Antifungal activity against azole-resistant Candida albicans ATCC 90819 after 48 hrs in presence of posaconazole by checkerboard microdilution assay; assay type: functional; conditions: ATCC 90819, 48 h
In short: (§1)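 Checkerboard combinations of the aminoglycoside amphiphile with posaconazole against yeast strains, run in duplicate. Each agent's MIC is taken alone and in combination. The fractional inhibitory concentration index (FICI) is calculated to classify the interaction.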

Candida albicans [2] = assay: Antifungal activity against azole-susceptible Candida albicans ATCC MYA-2310 after 48 hrs in presence of posaconazole by checkerboard microdilution assay; assay type: functional; conditions: ATCC MYA-2310, 48 h; in short: as §1
Candida albicans [3] = assay: Antifungal activity against azole-resistant Candida albicans MYA-1237 after 48 hrs in presence of posaconazole by checkerboard microdilution assay; assay type: functional; conditions: MYA-1237, 48 h; in short: as §1
Candida albicans [4] = assay: Antifungal activity against azole-resistant Candida albicans MYA-1003 after 48 hrs in presence of posaconazole by checkerboard microdilution assay; assay type: functional; conditions: MYA-1003, 48 h; in short: as §1
Candida albicans [5] = assay: Antifungal activity against azole-resistant Candida albicans ATCC 64124 at sub-MIC measured over 24 hrs by time-kill assay; assay type: functional, organism-based
In short: (§2)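 Time-kill assay on C. albicans ATCC 64124 cultures exposed to test compound at 1/2 MIC, MIC and higher concentrations. Amphotericin B at 1 μg/mL and a no-drug culture serve as controls. CFU are counted at intervals over 24 h.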

Candida albicans [6] = assay: Antifungal activity against azole-resistant Candida albicans ATCC 64124 at MIC measured after 6 hrs by time-kill assay; assay type: functional; in short: as §2
Candida albicans [7] = assay: Antifungal activity against azole-resistant Candida albicans ATCC 64124 assessed as cell death after 12 hrs by time-kill assay; assay type: functional, organism-based; in short: as §2
Candida albicans [8] = assay: Antifungal activity against azole-resistant Candida albicans ATCC 64124 assessed as cell membrane permeabilization at twice the MIC after 1 hr by propidium iodide-staining based fluorescence microscopic analysis (reference value: <2%); assay type: functional
[9] = Hemolytic activity against mouse RBC at 7.8 ug/ml after 60 mins; assay type: ADME, cell-based, Erythrocyte; conditions: red blood cells, read-out: Activity
[10] = Hemolytic activity against mouse RBC at 500 ug/ml after 60 mins; assay type: ADME, cell-based, Erythrocyte; conditions: red blood cells, read-out: Activity
A549 = assay: Cytotoxicity against human A549 cells after 24 hrs by resazurin assay; assay type: cell-based; conditions: Homo sapiens, A549, 24 h
[11] = Cytotoxicity against human BEAS2B cells after 24 hrs by resazurin assay; assay type: cell-based, BEAS-2B; conditions: Homo sapiens, BEAS-2B
Klebsiella pneumoniae = assay: Antibacterial activity against Klebsiella pneumoniae ATCC 27736 by microdilution method; assay type: functional
In short: (§3)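 Broth microdilution MIC against the named bacterial strain, reported in μg/mL; each determination run at least in duplicate.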

[12] = Activity of AAC(3)-4 (unknown origin) assessed as compound acetylation activity by Ellman's method
Candida albicans [13] = assay: Antifungal activity against azole-resistant Candida albicans ATCC 64124 assessed as cell membrane permeabilization at 1 times MIC after 1 hr by propidium iodide-staining based fluorescence microscopic analysis (reference value: <2%); assay type: functional
Bacillus subtilis = assay: Antibacterial activity against Bacillus subtilis 168 by microdilution method; assay type: functional; conditions: subsp. subtilis str. 168; in short: as §3
Listeria monocytogenes = assay: Antibacterial activity against Listeria monocytogenes ATCC 19115 by microdilution method; assay type: functional; in short: as §3
Staphylococcus aureus [14] = assay: Antibacterial activity against methicillin-resistant Staphylococcus aureus by microdilution method; assay type: functional
In short: (§4)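 Broth microdilution MIC, in μg/mL, against a panel of Gram-positive and Gram-negative strains. Run at least in duplicate.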

Staphylococcus aureus [15] = assay: Antibacterial activity against Staphylococcus aureus NRS382 (USA 100) by microdilution method; assay type: functional; in short: as §3
Staphylococcus aureus [16] = assay: Antibacterial activity against Staphylococcus aureus NRS383 (USA 200) by microdilution method; assay type: functional; in short: as §3
Staphylococcus aureus [17] = assay: Antibacterial activity against Staphylococcus aureus NRS385 (USA 300) by microdilution method; assay type: functional; in short: as §4
[18] = system: Staphylococcus epidermidis; assay: Antibacterial activity against Staphylococcus epidermidis ATCC 12228 by microdilution method; assay type: functional; in short: as §3
Acinetobacter baumannii = assay: Antibacterial activity against Acinetobacter baumannii ATCC 19606 by microdilution method; assay type: functional; in short: as §3
Enterobacter cloacae = assay: Antibacterial activity against Enterobacter cloacae ATCC 13047 by microdilution method; assay type: functional; in short: as §3
Escherichia coli = assay: Antibacterial activity against Escherichia coli MC1061 by microdilution method; assay type: functional; in short: as §4
Pseudomonas aeruginosa = assay: Antibacterial activity against Pseudomonas aeruginosa ATCC 27853 by microdilution method; assay type: functional; in short: as §3
Salmonella enterica = assay: Antibacterial activity against Salmonella enterica ATCC 14028 by microdilution method; assay type: functional; in short: as §3
[19] = system: Bacillus subtilis subsp. subtilis str. 168; assay: Activity of Bacillus subtilis 168 APH(2'')-1a assessed as compound phosphorylation activity by Ellman's method
[20] = Activity of AAC(6')-1e/APH(2'')-1a (unknown origin) assessed as compound acetylation activity by Ellman's method
Serratia marcescens = assay: Activity of Serratia marcescens AAC(6')-2d assessed as compound acetylation activity by Ellman's method
[21] = system: Mycobacterium tuberculosis; assay: Activity of Mycobacterium tuberculosis AAC(2')-1c assessed as compound acetylation activity by Ellman's method
[22] = system: Mycobacterium tuberculosis; assay: Activity of Mycobacterium tuberculosis Eis assessed as compound acetylation activity by Ellman's method
[23] = Activity of Mycobacterium tuberculosis AAC(2')-1c/AAC(3)-4 (unknown origin) assessed as compound conversion to 3'-acetylated product incubated for 20 hrs by TLC analysis
[24] = Activity of Mycobacterium tuberculosis AAC(2')-1c/Serratia marcescens AAC(6')-2d assessed as compound conversion to 6'-monoacetylated product incubated for 20 hrs by TLC analysis
[25] = Activity of AAC(3)-4 (unknown origin)/Serratia marcescens AAC(6')-2d assessed as compound conversion to 3'-acetylated product incubated for 20 hrs by TLC analysis
[26] = Activity of Mycobacterium tuberculosis AAC(2')-1c/AAC(3)-4 (unknown origin)/Serratia marcescens AAC(6')-2d (unknown origin) assessed as compound conversion to 3'-monoacetylated product incubated for 20 hrs by TLC analysis
Candida albicans [27] = assay: Antifungal activity against azole-resistant Candida albicans ATCC 10231 after 48 hrs by microbroth dilution method; assay type: functional; conditions: ATCC 10231, 48 h
In short: (§5)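 Yeast MIC by broth microdilution, run in duplicate. The aminoglycoside compounds are read as MIC-0 (complete inhibition). Azoles are read as MIC-2 (50% inhibition).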

Candida albicans [28] = assay: Antifungal activity against azole-resistant Candida albicans ATCC 64124 after 48 hrs by microbroth dilution method; assay type: functional; conditions: ATCC 64124, 48 h; in short: as §5
Candida albicans [29] = assay: Antifungal activity against azole-susceptible Candida albicans ATCC MYA-2876 after 48 hrs by microbroth dilution method; assay type: functional; conditions: ATCC MYA-2876, 48 h; in short: as §5
Candida albicans [30] = assay: Antifungal activity against azole-resistant Candida albicans ATCC 90819 after 48 hrs by microbroth dilution method; assay type: functional; conditions: ATCC 90819, 48 h; in short: as §5
Candida albicans [31] = assay: Antifungal activity against azole-susceptible Candida albicans ATCC MYA-2310 after 48 hrs by microbroth dilution method; assay type: functional; conditions: ATCC MYA-2310, 48 h; in short: as §5
Candida albicans [32] = assay: Antifungal activity against azole-resistant Candida albicans MYA-1237 after 48 hrs by microbroth dilution method; assay type: functional; conditions: MYA-1237, 48 h; in short: as §5
Candida albicans [33] = assay: Antifungal activity against azole-resistant Candida albicans MYA-1003 after 48 hrs by microbroth dilution method; assay type: functional; conditions: MYA-1003, 48 h; in short: as §5
Aspergillus nidulans = assay: Antifungal activity against Aspergillus nidulans ATCC 38163 after 48 hrs by microbroth dilution method; assay type: functional; conditions: ATCC 38163, 48 h
In short: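 Filamentous fungus MIC by broth microdilution, run in duplicate. All compounds are read as MIC-0 (complete inhibition).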

Candida albicans [34] = assay: Antifungal activity against azole-resistant Candida albicans ATCC 10231 after 48 hrs in presence of posaconazole by checkerboard microdilution assay; assay type: functional; conditions: ATCC 10231, 48 h; in short: as §1
Candida albicans [35] = assay: Antifungal activity against azole-resistant Candida albicans ATCC 64124 after 48 hrs in presence of posaconazole by checkerboard microdilution assay; assay type: functional; conditions: ATCC 64124, 48 h; in short: as §1
Candida albicans [36] = assay: Antifungal activity against azole-susceptible Candida albicans ATCC MYA-2876 after 48 hrs in presence of posaconazole by checkerboard microdilution assay; assay type: functional; conditions: ATCC MYA-2876, 48 h; in short: as §1

Structure (SMILES): CCCCCCCCCCCCCCSC[C@@H]1O[C@@H](O[C@@H]2[C@@H](O)[C@H](O[C@@H]3O[C@@H](CN)[C@H](O)[C@@H](O)[C@@H]3N)[C@@H](N)C[C@H]2N)[C@@H](O)[C@H](N)[C@H]1O (stereo in doubt)
- MIC (Candida albicans [1]): 1 µg/mL
- MIC (Candida albicans [2]): 1 µg/mL
- MIC (Candida albicans [3]): 1 µg/mL
- MIC (Candida albicans [4]): 2 µg/mL
- Activity (Candida albicans [5]): Active
- LCK (Candida albicans [6]): >=2
- Activity (Candida albicans [7]): Active
- Activity (Candida albicans [8]): 49%
- hemolysis at 1 h, 7.8 ug/ml [9]: 15%
- hemolysis at 1 h, 500 ug/ml [10]: 73%
- IC50 (A549): > 62.5 µg/mL
- IC50 [11]: > 62.5 µg/mL
- MIC (Klebsiella pneumoniae): > 128 µg/mL
- Activity [12]: inactive
- Activity (Candida albicans [13]): 84%
- MIC (Bacillus subtilis): > 128 µg/mL
- MIC (Listeria monocytogenes): 0.5 µg/mL (≈ 0.718 µM)
- MIC (Staphylococcus aureus [14]): 32 µg/mL (≈ 46 µM)
- MIC (Staphylococcus aureus [15]): 32 µg/mL (≈ 46 µM)
- MIC (Staphylococcus aureus [16]): 8 µg/mL (≈ 11.5 µM)
- MIC (Staphylococcus aureus [17]): 16 µg/mL (≈ 23 µM)
- MIC [18]: > 128 µg/mL
- MIC (Acinetobacter baumannii): > 128 µg/mL
- MIC (Enterobacter cloacae): 128 µg/mL (≈ 184 µM)
- MIC (Escherichia coli): > 128 µg/mL
- MIC (Pseudomonas aeruginosa): 64 µg/mL (≈ 92 µM)
- MIC (Salmonella enterica): 32 µg/mL (≈ 46 µM)
- Activity [19]: inactive
- Activity [20]: inactive
- Activity (Serratia marcescens): inactive
- Activity [21]: inactive
- Activity [22]: inactive
- Activity [23]: Active
- Activity [24]: Active
- Activity [25]: Active
- Activity [26]: Active
- MIC (Candida albicans [27]): 7.8 µg/mL (≈ 11.2 µM)
- MIC (Candida albicans [28]): 7.8 µg/mL (≈ 11.2 µM)
- MIC (Candida albicans [29]): 7.8 µg/mL (≈ 11.2 µM)
- MIC (Candida albicans [30]): 15.6 µg/mL (≈ 22.4 µM)
- MIC (Candida albicans [31]): 7.8 µg/mL (≈ 11.2 µM)
- MIC (Candida albicans [32]): 7.8 µg/mL (≈ 11.2 µM)
- MIC (Candida albicans [33]): 7.8 µg/mL (≈ 11.2 µM)
- MIC (Aspergillus nidulans): ≤ 1.95 µg/mL
- MIC (Candida albicans [34]): 4 µg/mL
- MIC (Candida albicans [35]): 1 µg/mL
- MIC (Candida albicans [36]): 1 µg/mL
